Results on 16 compounds are retold here after ChEMBL document CHEMBL1833818, “Synthesis of phenanthroindolizidine alkaloids and evaluation of their antitumor activities and toxicities” (Bioorg Med Chem Lett, 2011).

A short description of data set [1]: Antitumor activity against mouse Meth-A cells xenografted in BALB/c mouse assessed as tumor growth inhibition at 50 mg/kg, iv administered on day 1, 5, 9 and measured on day 21 post-implantation relative to control. It counts as functional. To be noted: read-out: GI. The gist of the method:
(§1)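 Meth A sarcoma cells (2.5 × 10⁵/mouse) inoculated s.c. into 7-week-old male BALB/c mice, 5 per group; i.v. injection on days 1, 5 and 9. Tumors excised and weighed on day 21 post-inoculation; inhibition rate (%) = [1 − mean tumor weight treated/mean tumor weight control] × 100. Mortality also recorded.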

In data set [2] the test system is Mus musculus. Kind of data set: Toxicity in mouse Meth-A cells xenografted BALB/c mouse assessed as mortality at 50 mg/kg, iv. It counts as organism-based. The settings on record: in vivo. More on the design: dose 50 mg/kg, route intravenous. The gist of the method:
(§2)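 Meth A sarcoma cells, 2.5 × 10⁵ per mouse, inoculated s.c. into 7-week-old male BALB/c mice, 5 per group. Samples were injected i.v. on days 1, 5 and 9. Tumours were excised and weighed on day 21 after inoculation. Mortality was recorded per group as deaths/5.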

The subject of the next data set is HT-29. The experiment in a line: Cytotoxicity against human HT-29 cells after 96 hrs by […] assay. To be noted: HT-29, 96 h. It counts as functional, cell-based. The gist of the method: (§3)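 Exponentially growing cells seeded at 10³ cells/well; serially diluted compounds added next day, 96 h exposure. Tetrazolium reagent (2-(2-methoxy-4-nitrophenyl)-3-(4-nitrophenyl)-5-(2,4-disulfophenyl)-2H-tetrazolium) added, 1 h at 37 °C, absorbance 450 nm. IC50 = concentration inhibiting growth 50% versus solvent-treated cells.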

Data set [3] deals with HCT-116. Kind of data set: Antitumor activity against human HCT116 cells xenografted in nude mouse assessed as tumor growth inhibition at 200 mg/kg, ip administered 10 times on days 1 to 5 and 8 to 12 measured on day 21 post-implantation relative to control. It counts as functional. The settings on record: HCT-116, ip, 504 h, route intraperitoneal, read-out: GI. The gist of the method:
(§4)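 HCT116 cells (2 × 10⁶/mouse) implanted s.c. in 6-week-old male nude mice; groups of 5 formed when estimated tumor volume reached about 100 mm³ (day 0). Dosing i.p. on days 1–5 and 8–12. Tumors excised and weighed day 21 after inoculation; inhibition rate (%) = [1 − mean tumor weight treated/mean tumor weight control] × 100.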
For orientation: A xenograft is tissue or cells of one species grown in another, often human tumour cells in immunodeficient mice.

The test system of data set [4] is Mus musculus. Kind of data set: Toxicity in human HCT116 cells xenografted nude mouse assessed as mortality at 200 mg/kg, ip. It counts as organism-based, HCT-116. To be noted: in vivo. Details: dose 200 mg/kg, route intraperitoneal. In a few lines: (§5)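 HCT116 cells, 2 × 10⁶ per mouse, implanted s.c. in 6-week-old male nude mice. Mice were grouped 5 per group once the estimated tumour volume reached about 100 mm³ (day 0). Samples were given i.p. 10 times, on days 1–5 and 8–12. Tumours were excised and weighed on day 21 after inoculation. Mortality was recorded per group.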

Data set [5] concerns HCT-116. Kind of data set: Cytotoxicity against human HCT116 cells after 96 hrs by […] assay. The settings on record: HCT-116, 96 h. Format: functional, cell-based. In a few lines:
as §3

In data set [6] the test system is Mus musculus. The experiment in a line: Toxicity in mouse Meth-A cells xenografted BALB/c mouse assessed as mortality at 25 mg/kg, iv. Details: dose 25 mg/kg, route intravenous. Format: organism-based. The settings on record: in vivo. The gist of the method: as §2
The subject of data set [7] is Mus musculus. Kind of data set: Toxicity in human HCT116 cells xenografted nude mouse assessed as mortality at 100 mg/kg, ip. The settings on record: in vivo. Details: dose 100 mg/kg, route intraperitoneal. It counts as organism-based, HCT-116. In a few lines:
as §5

Data set [8] can be described thus: Antitumor activity against mouse Meth-A cells xenografted in BALB/c mouse assessed as tumor growth inhibition at 25 mg/kg, iv administered on day 1, 5, 9 and measured on day 21 post-implantation relative to control. It counts as functional. To be noted: read-out: GI. The gist of the method:
as §1

For data set [9], the system named is HCT-116. The experiment in a line: Antitumor activity against human HCT116 cells xenografted in nude mouse assessed as tumor growth inhibition at 100 mg/kg, ip administered 10 times on days 1 to 5 and 8 to 12 measured on day 21 post-implantation relative to control. It counts as functional. The settings on record: HCT-116, ip, 504 h, route intraperitoneal, read-out: GI. The gist of the method:
as §4

Another data set concerns A549. The experiment in a line: Cytotoxicity against human A549 cells after 96 hrs by […] assay. To be noted: A549, 96 h. Format: functional, cell-based. The gist of the method:
as §3

Data set [10] is described as follows: Toxicity in human HCT116 cells xenografted nude mouse assessed as mortality at 6.25 mg/kg, ip. It counts as organism-based, HCT-116. Details: dose 6.25 mg/kg, route intraperitoneal. To be noted: in vivo, read-out: Activity. The gist of the method:
as §5

The subject of data set [11] is Mus musculus. Kind of data set: Toxicity in mouse Meth-A cells xenografted BALB/c mouse assessed as mortality at 100 mg/kg, iv. To be noted: in vivo. Format: organism-based. Details: dose 100 mg/kg, route intravenous. The gist of the method: as §2
The subject of data set [12] is Mus musculus. Kind of data set: Toxicity in human HCT116 cells xenografted nude mouse assessed as mortality at 135 mg/kg, ip. Format: organism-based, HCT-116. Details: dose 135 mg/kg, route intraperitoneal. To be noted: in vivo. In a few lines:
as §5

Data set [13] is described as follows: Antitumor activity against mouse Meth-A cells xenografted in BALB/c mouse assessed as tumor growth inhibition at 100 mg/kg, iv administered on day 1, 5, 9 and measured on day 21 post-implantation relative to control. Format: functional. The settings on record: read-out: GI. In a few lines: as §1
Data set [14] deals with HCT-116. Kind of data set: Antitumor activity against human HCT116 cells xenografted in nude mouse assessed as tumor growth inhibition at 135 mg/kg, ip administered 10 times on days 1 to 5 and 8 to 12 measured on day 21 post-implantation relative to control. Format: functional. The settings on record: HCT-116, ip, 504 h, route intraperitoneal, read-out: GI. The gist of the method: as §4

As for `COc1cc2c3c(c4ccc(O)cc4c2cc1OC)C[C@@H]1CCCN1C3`, in [1], the inhibition in vivo at 50 mg/kg came out at 70.8%. For the same compound, the Activity entry with Mus musculus [2], with Mus musculus [4], in the data set with Mus musculus [6] and in the data set with Mus musculus [7] was “Non-toxic” each time. Moreover, the IC50 (as a rule, the concentration needed to halve the response being measured) in the data set on HT-29 turned out to be 1.8 nM; with HCT-116 [5] it was 0.5 nM; in the data set with A549 it was 0.6 nM. The inhibition in vivo at 200 mg/kg with HCT-116 [3] amounted to 48.7%. The inhibition in vivo at 25 mg/kg in [8] was 46.9%. For the same compound, the inhibition in vivo at 100 mg/kg with HCT-116 [9] turned out to be 35.7%.

As to `Oc1ccc2c3c(c4cc5c(cc4c2c1)OCO5)CN1CCC[C@H]1C3`, the IC50 was 879 nM in the data set on HT-29, 377 nM in the data set on HCT-116 [5] and 392 nM in the data set with A549.

In the case of `COc1cc2c3c(c4ccccc4c2cc1OC)C[C@@H]1CCCN1C3`, the IC50 is 57.1 nM in the data set on HT-29, 49.6 nM with HCT-116 [5] and 48.9 nM with A549. Besides, the Activity result in the data set with Mus musculus [7] is “Non-toxic”. Moreover, the inhibition in vivo at 100 mg/kg in the data set on HCT-116 [9] came out at 21%.

With `COc1cc2c3c(c4ccc(O)cc4c2cc1OC)[C@@H](O)[C@@H]1CCCN1C3`, the values for the IC50 in the data set on HT-29, in the data set with HCT-116 [5] and with A549 were 53.6 nM, 44.4 nM and 52.3 nM, respectively.

As for `COc1cc2c3c(c4ccc(F)cc4c2cc1OC)C[C@@H]1CCCN1C3`, the IC50 in the data set with HT-29 turned out to be 58.9 nM; with HCT-116 [5] it was 48.1 nM; with A549 it was 51 nM. Moreover, the Activity result in the data set with Mus musculus [4] was “Toxic”; in the data set on Mus musculus [7], “Non-toxic”. Moreover, in data set [10], the mortality amounted to 10%. Moreover, the inhibition in vivo at 100 mg/kg in the data set with HCT-116 [9] was found to be 30.7%.

For the compound `COc1cc2c3c(c4cccc(O)c4c2cc1OC)C[C@@H]1CCCN1C3`, the IC50 in the data set with HT-29 is 452 nM; in the data set with HCT-116 [5], 4.7 nM; in the data set on A549 it was 5.5 nM.

In the case of `CCc1ccc2c3c(c4cc(OC)c(OC)cc4c2c1)CN1CCC[C@H]1C3`, the IC50 was found to be 484 nM in the data set with HT-29, 403 nM with HCT-116 [5] and 441 nM in the data set with A549.

Regarding `CCc1c2c(nc3ccc(OC(=O)N4CCC(N5CCCCC5)CC4)cc13)-c1cc3c(c(=O)n1C2)COC(=O)[C@]3(O)CC.Cl`, the Activity entry with Mus musculus [11], in the data set on Mus musculus [2] and in the data set with Mus musculus [12] was “Non-toxic” throughout. Moreover, the inhibition in vivo at 50 mg/kg in data set [1] amounted to 46.2%. For the same compound, the inhibition in vivo at 100 mg/kg in data set [13] worked out at 78.3%. Further, in the data set on HCT-116 [14], the inhibition in vivo at 135 mg/kg is 77%.

Take `COc1cc2c3c(c4ccc(OC(C)=O)cc4c2cc1OC)C[C@@H]1CCCN1C3`: the values for the IC50 in the data set on HT-29, in the data set with HCT-116 [5] and in the data set with A549 were 3.5 nM, 2 nM and 2.8 nM, respectively. Moreover, in the data set on HCT-116 [3], the inhibition in vivo at 200 mg/kg stood at 34.7%. For the same compound, the Activity result in the data set with Mus musculus [4] is reported as “Non-toxic”.

In the case of `COc1cc2c3c(c4ccc(O)cc4c2cc1OC)[C@@H](O)[C@H]1CCCN1C3`, the IC50 in the data set with HT-29 stood at 37 nM; with HCT-116 [5] it was 32.4 nM; with A549, 30.6 nM.

Consider `COc1cc2c3c(c4cc(O)ccc4c2cc1OC)C[C@@H]1CCCN1C3`, for which the IC50 in the data set on HT-29 was found to be 32.1 nM; in the data set on HCT-116 [5] it was 23.5 nM; in the data set with A549 it was 21.6 nM.

Take `COc1cc2c3c(c4ccc(O)cc4c2cc1OC)C[C@H]1CCCN1C3`: the IC50 with HT-29 turned out to be 158 nM; in the data set on HCT-116 [5], 59.9 nM; in the data set with A549, 58.2 nM.

Regarding `COc1cc2c3c(c4ccc(O)cc4c2cc1OC)[C@H](O)[C@H]1CCCN1C3`, the figures for the IC50 in the data set with HT-29, in the data set with HCT-116 [5] and in the data set with A549 were 935 nM, 671 nM and 818 nM, respectively.

`CCOc1cc2c3c(c4ccc(O)cc4c2cc1OCC)C[C@@H]1CCCN1C3`: the results for the IC50 in the data set with HT-29, with HCT-116 [5] and in the data set on A549 were 80.5 nM, 38.8 nM and 42.2 nM, respectively.

Take `COc1ccc2c3c(c4cc(OC)c(OC)cc4c2c1)CN1CCC[C@H]1C3`: the values for the IC50 in the data set with HT-29, with HCT-116 [5] and with A549 were 45.1 nM, 41.7 nM and 43.8 nM, respectively.

Consider `COc1cc2c3c(c4ccc(O)cc4c2cc1OC)[C@H](O)[C@@H]1CCCN1C3` [TYLOPHORIDICINE E], for which the Activity result with Mus musculus [2] is “Toxic”; with Mus musculus [6], “Non-toxic”. Also, the results for the IC50 in the data set on HT-29, in the data set on HCT-116 [5] and with A549 were 2.9 nM, 1.3 nM and 2.7 nM, respectively. The inhibition in vivo at 25 mg/kg in [8] stood at 30.6%.
